Laboratory results reported in ChEMBL document CHEMBL5331136, “Design, Synthesis, and Biological Evaluation of Novel Spiro Imidazobenzodiazepines to Identify Improved Inhaled Bronchodilators” (J Med Chem, 2023).
Converted amounts (≈) assume the structure as drawn. The source made the active and inactive calls. The rule behind the calls is not given here.

Experiments:
[1] = test system: HEK293; experiment: Cytotoxicity against HEK293 cells assessed as lethal dose measured after 18 hrs by CellTiter-Glo assay; type: functional; conditions: Homo sapiens, read-out: LD50 (the source's name)
Procedure, shortened: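 HEK293T cells grown in DMEM/high glucose with NEAA, HEPES, pen/strep, 10% heat-inactivated FBS. Plated 15,000 cells/well, then 4 h at 37 °C, 5% CO2. Compound added as 1:3 serial dilutions, top final concentration 300 µM. After 18 h, read luminescence by CellTiter-Glo. DMSO negative control, aminoketone positive control. Three independent experiments in quadruplicate, variable-slope nonlinear regression.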

[2] = Metabolic stability in mouse liver S9 fraction assessed as parent compound remaining at 10 uM measured after 120 mins in presence of UDP-glucuronic acid by LC-MS/MS analysis; type: ADME, subcellular; conditions: read-out: Stability
Procedure, shortened: (§1)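 Liver S9 (human or mouse), protein 0.5 mg/mL, compound 10 µM (from 1 mM DMSO stock), phosphate buffer pH 7.4, […], alamethicin 0.0225 mg/mL final. Preincubated 5 min at 37 °C, then S9 added. Aliquots at 0 and 120 min quenched in cold methanol with 5 µM 4,5-diphenylimidazole internal standard. Parent remaining from LC-MS/MS peak-area ratio. Two independent assays in triplicate (n = 6).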

[3] = Aqueous solubility of the compound at […] under shaking condition for 24 hrs by UV absorbance based analysis; type: physicochemical; conditions: for solubility: buffer, 24 h; for solubility at 24 h: aqueous
[4] = Metabolic stability in human liver S9 fraction assessed as parent compound remaining at 10 uM measured after 120 mins in presence of UDP-glucuronic acid by LC-MS/MS analysis; type: ADME, subcellular; conditions: read-out: Stability; procedure, shortened: as §1
[5] = test system: Mus musculus; experiment: Induction of bronchodilation in A/J mouse assessed as reduction in sRaw values at 7.2 mg/kg administered as nebulized compound; type: functional, organism-based
Procedure, shortened: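 Female A/J mice, no allergen sensitization, trained 5 days in a double-chamber plethysmograph while conscious. Compound nebulized in PBS at 7.2 mg/kg, then five nebulized methacholine challenges (in water). Each nebulization under 1 min, 3 min recording, 1 min pause. sRaw calculated per interval. n = 12, two-way repeated-measures ANOVA against vehicle.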

[6] = Metabolic stability in mouse liver S9 fraction assessed as parent compound remaining at 10 uM measured after 120 mins in presence of NADPH by LC-MS/MS analysis; type: ADME, subcellular; conditions: read-out: Stability
[7] = Inhibition of sensorimotor coordination in Swiss Webster mouse at 40 mg/kg, po measured after 10 to 30 mins by rotarod analysis; type: toxicity, organism-based; conditions: in vivo, time 10-30 min
Procedure, shortened: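 Female Swiss Webster mice, 10 weeks old, trained on rotarod at 15 rpm for 3 min. Single oral gavage, 100 µL, in 2.5% PEG400/97.5% 2% HPMC. Tested 3 min at 10, 30 and 60 min after dosing; fall time recorded at second fall. n = 12, two-way repeated-measures ANOVA with Bonferroni posttest.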

[8] = Metabolic stability in human liver S9 fraction assessed as parent compound remaining at 10 uM measured after 120 mins in presence of NADPH by LC-MS/MS analysis; type: ADME, subcellular; conditions: for remaining at 2 h, 10 µM: liver S9 fraction, read-out: Stability
[9] = target: GABA-A receptor; anion channel (Rattus norvegicus) (UniProt O09028+P15431+P18506+P18508+P19969+P20236+P23574+P23576+P28471+P28473+P30191+P62813+P63079+P63138+Q91ZM7+Q9ES14); experiment: Displacement of [3H]flunitrazepam from GABAA receptor in rat brain extract at 10 uM relative to control; type: tissue-based
[10] = test system: Trachea; experiment: Induction of smooth muscle relaxation in Hartley guinea pig trachea ring assessed as reduction in substance P induced smooth muscle constriction at 25 uM measured after 30 mins; type: functional, tissue-based; conditions: Cavia porcellus
[11] = target: GABA-A receptor; anion channel; experiment: Displacement of [3H]flunitrazepam from GABAA receptor in rat brain extract; type: tissue-based

SMILES	CC50 [1] [µM]	remaining at 2 h, 10 µM [2] [%]	solubility [3] [µM]	remaining at 2 h, 10 µM [4] [%]	Activity [5]	remaining at 2 h, 10 µM [6] [%]	Activity [7]	remaining at 2 h, 10 µM [8] [%]	Activity [9] [%]	Activity [10]	IC50 [11] [µM]	solubility at 24 h [3] [µM]	Stability ([8]; s9, 2 h, 10 µM) [%]
CC1(C)N=C(c2ccccc2F)c2cc(Br)ccc2-n2cnc(C(=O)O)c21	> 300	107	4400 (≈ 1880 µg/mL)	111	inactive	106	Non-Toxic	106	74	–	–	–	–
C#Cc1ccc2c(c1)C(c1ccccc1F)=NC1(CC1)C1C(C(=O)OCC)N=CN21 (stereo not given)	> 150	–	53 (≈ 21.3 µg/mL)	–	–	–	–	–	56	–	–	–	–
CCOC(=O)c1ncn2c1C1(CC1)N=C(c1ccccc1F)c1cc(Cl)ccc1-2	> 150	–	54 (≈ 22.1 µg/mL)	–	–	–	–	–	34	–	–	–	–
O=C(O)c1ncn2c1C1(CCCCC1)N=C(c1ccccc1F)c1cc(Br)ccc1-2	> 300	78	46900 (≈ 22000 µg/mL)	106	inactive	111	Non-Toxic	107	24	Active	–	–	–
CCOC(=O)c1ncn2c1C1(CC1)N=C(c1ccccc1F)c1cc(C3CC3)ccc1-2	> 120	–	96 (≈ 39.9 µg/mL)	–	–	–	–	–	22	–	–	–	–
CCOC(=O)c1ncn2c1C1(CCCCC1)N=C(c1ccccc1F)c1cc(Br)ccc1-2	96	–	141 (≈ 70 µg/mL)	–	–	–	–	–	74	–	–	–	–
O=C(O)c1ncn2c1C1(CC1)N=C(c1ccccc1F)c1cc(C3CC3)ccc1-2	> 300	95	12800 (≈ 4960 µg/mL)	96	–	102	Non-Toxic	107	58	–	–	–	–
O=C1Nc2ccc(Br)cc2C(c2ccccc2F)=NC12CCCC2	> 120	–	98 (≈ 38 µg/mL)	–	–	–	–	–	13	–	–	–	–
CCC1N=C(c2ccccc2F)c2cc(Br)ccc2NC1=O (racemic)	> 150	–	–	–	–	–	–	–	95	–	134	397 (≈ 143 µg/mL)	–
CCOC(=O)c1ncn2c1C(CC)N=C(c1ccccc1F)c1cc(Br)ccc1-2 (racemic)	> 300	–	–	–	–	–	–	–	61	–	175	417 (≈ 190 µg/mL)	–
CCOC(=O)c1ncn2c1C1(CCCC1)N=C(c1ccccc1F)c1cc(Br)ccc1-2	106	–	144 (≈ 69.5 µg/mL)	–	–	–	–	–	19	–	–	–	–
O=C1Nc2ccc(Cl)cc2C(c2ccccc2F)=NC12CC2	> 150	–	39 (≈ 12.3 µg/mL)	–	–	–	–	–	90	–	–	–	–
C#Cc1ccc2c(c1)C(c1ccccc1F)=NC1(CC1)c1c(C(=O)O)ncn1-2	> 300	113	40300 (≈ 15000 µg/mL)	93	Active	108	Non-Toxic	106	55	Active	–	–	–
CCOC(=O)c1ncn2c1C1(CC1)N=C(c1ccccc1F)c1cc(Br)ccc1-2	> 120	–	141 (≈ 64.1 µg/mL)	–	–	–	–	–	94	–	–	–	–
O=C(O)c1ncn2c1C1(CC1)N=C(c1ccccc1F)c1cc(Cl)ccc1-2	> 300	98	36200 (≈ 13800 µg/mL)	103	–	101	Non-Toxic	103	18	–	–	–	–
O=C1Nc2ccc(Br)cc2C(c2ccccc2F)=NC12CCCCC2	87	–	94 (≈ 37.7 µg/mL)	–	–	–	–	–	33	–	–	–	–
O=C1Nc2ccc(Br)cc2C(c2ccccc2F)=NC12CCC2	> 150	–	109 (≈ 40.7 µg/mL)	–	–	–	–	–	71	–	–	–	–
O=C1Nc2ccc(Br)cc2C(c2ccccc2F)=NC12CC2	> 150	–	321 (≈ 115 µg/mL)	–	–	–	–	–	97	–	–	–	–
O=C(O)c1ncn2c1C1(CCCC1)N=C(c1ccccc1F)c1cc(Br)ccc1-2	> 300	92	46700 (≈ 21200 µg/mL)	96	inactive	117	Non-Toxic	114	2	–	–	–	–
O=C(O)c1ncn2c1C1(CC1)N=C(c1ccccc1F)c1cc(Br)ccc1-2	> 300	90	8200 (≈ 3500 µg/mL)	69	Active	120	Non-Toxic	104	97	Active	9	–	–
O=C(O)c1ncn2c1C1(CCC1)N=C(c1ccccc1F)c1cc(Br)ccc1-2	> 300	91	58700 (≈ 25800 µg/mL)	113	inactive	90	Non-Toxic	–	59	–	1830	–	122
O=C(O)c1ncn2c1C1(CC1)N=C(c1ccccc1F)c1ccccc1-2	> 300	99	15100 (≈ 5240 µg/mL)	96	Active	108	Non-Toxic	106	74	Active	–	–	–
CC1(C)N=C(c2ccccc2F)c2cc(Br)ccc2NC1=O	> 150	–	319 (≈ 115 µg/mL)	–	–	–	–	–	70	–	–	–	–
CCC1N=C(c2ccccc2F)c2cc(Br)ccc2-n2cnc(C(=O)O)c21 (racemic)	> 300	114	–	111	Active	108	Non-Toxic	119	102	–	145	77600 (≈ 33200 µg/mL)	–
CCOC(=O)c1ncn2c1C1(CCC1)N=C(c1ccccc1F)c1cc(Br)ccc1-2	> 120	–	186 (≈ 87.1 µg/mL)	–	–	–	–	–	83	–	–	–	–
CCOC(=O)c1ncn2c1C(C)(C)N=C(c1ccccc1F)c1cc(Br)ccc1-2	> 150	–	103 (≈ 47 µg/mL)	–	–	–	–	–	78	–	–	–	–
